Assay results: PubChem BioAssay
The source made the active and inactive calls.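 The calls were made as follows, unless noted: active = a full or partial loss of lipid-probe fluorescence in the fish gall bladder, intestine or both, judged by eye; inactive = no fluorescence loss, or compound toxic to the fish.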

What was measured:
[1] = inhibitors of TNFa-induced NFkB p65 translocation, primary screen, imaging, HUVEC, MLSMR starter and 10KST1 sets (AID 438;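 active = inhibition above 20% together with a positive visual image hit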;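 also: compound added about 3h40 before a 20 min TNFalpha stimulation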;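 as to inhibition: signal is the nuclear over cytoplasmic p65 intensity ratio per well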); conditions: HUVEC TNFa-induced p65 nuclear translocation; cell count: measured here: nuclei count (cytotoxicity indicator), at 2.08 µM; inhibition: at 2 µM, stronger effect = higher value, 0% TNFa-plus-vehicle, 100% no-TNFa wells
[2] = endothelial E-selectin expression blockers – imaging, HUVEC, immunofluorescence, MLSMR starter and 10KST1 sets, primary screen (AID 487;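 active = visually confirmed hit in the image check and inhibition above 20%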;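 as to inhibition: signal is fraction of cell area covered by stained E-selectin grains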;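 as to nuclei count: 100% = median nuclei count of all wells on the same plate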); conditions: HUVEC TNFalpha-induced E-selectin immunofluorescence imaging, at 2 µM; inhibition: stronger effect = higher value; nuclei count: measured here: cell number, toxicity
[3] = Primary imaging screen for DUSP6 inhibitors that restore phospho-Erk in transfected HeLa cells, chemical complementation (AID 609;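 active = compounds giving at least 50% inhibition in the cell-based MKP-3 phosphatase rescue imaging test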;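 as to inhibition: phospho-Erk level distribution per well compared with pooled transfected vehicle control wells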); conditions: HeLa MKP-3 transfected, phospho-Erk imaging KS statistic, at 10 µM, cells stimulated with TPA for 15 min
[4] = target: Dual specificity protein phosphatase 6 (Homo sapiens) (UniProt Q16828); test: as above; conditions: HeLa MKP-3 transfected, phospho-Erk imaging KS statistic; at 10 µM; stronger effect = higher value; cells stimulated with TPA for 15 min
[5] = target: Voltage-gated potassium channel subunit beta-2 (Rattus norvegicus) (UniProt P62483); test: inhibitors of rat Kvbeta2 reductase activity – biochemical, NADPH fluorescence, primary screen (AID 622;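 active = fluorescence slope higher than the sample average by over 3 SD, cut at about -0.22 in these data, passing the limit was not always enough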;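 also: slope of raw intensity against log time taken from 70 to 1610 s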); conditions: recombinant KvBeta, 4-cyanobenzaldehyde reduction, at 10 µM, stronger effect = higher value
[6] = target: Voltage-gated potassium channel subunit beta-2 (Rattus norvegicus) (UniProt P62483); test: enhancers of rat Kvbeta2 NADPH turnover – biochemical, NADPH fluorescence, primary screen (AID 623;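 active = NADPH fluorescence slope more negative than the mean of all samples by about 3 SD, 99.7% confidence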;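 also: fluorescence intensity change per second fitted from 20 to 320 s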); conditions: Recombinant KvBeta, NADPH fluorescence decrease slope, 10 min; at 10 µM; stronger effect = lower value
[7] = target: Muscarinic acetylcholine receptor M4 (Homo sapiens) (UniProt P08173); test: M4-linked GIRK flux change, two-sided – cell-based, HEK293 M4/GIRK, thallium flux, BTC-AM, M4 allosteric agonist project, primary screen (AID 625;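 active = fluorescence slope after compound addition differing from the mean of all tested samples at 99.7% confidence, mostly higher but some lower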;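 also: thallium influx through GIRK channels coupled to M4 in HEK293 cells with BTC-AM dye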); conditions: at 10 µM, actives lie on both sides
Outline: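 Material: M4/GIRK1/GIRK2 stable HEK293 cell line. Medium: pH 7.3 thallium assay buffer. Dosing: single compound concentration, 10 µM final. Schedule: 1 h dye loading, 2 min kinetic read. Measured by: kinetic fluorescence with BTC-AM dye. Read-out: post-addition slope, 15–24 s, of baseline-normalized fluorescence. Benchmarks: carbachol and DMSO controls.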

[8] = inhibitors of larval lipid processing in zebrafish, primary screen, whole organism, PED6 fluorescence, gall bladder and intestine (AID 686); conditions: Zebrafish larvae PED6 lipid processing, fluorescence scoring; screened at 20 µM (by protocol);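 also: larvae 5 to 7 days old with five fish per well; signal comes from phospholipase A2 cleavage of quenched PED6 carried via bile; overnight exposure to compound and PED6 before scoring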
Outline: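 System: live zebrafish larvae aged 5-7 days, whole organism; measure: graded gall bladder and intestinal fluorescence inhibition per well; incubation: overnight exposure; reagent: ingested quenched lipid PED6 at 100 nM; signal: By-eye fluorescence microscopy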

[9] = loss of swimming-algae plug formation – whole organism, Chlamydomonas reinhardtii, WT vs cilia-less mutant, absorbance, 96-well, primary screen (AID 463189;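 active = inhibition at or above 50% relative to wild type and mutant plate controls; inactive = inhibition below 50%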;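 also: 0% = wild type cc124 cells in DMSO and 100% = ciliumless bld1 mutant cells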); conditions: Chlamydomonas reinhardtii gravitaxis, OD600 absorbance, 2 days; at 10 µM; stronger effect = higher value
[10] = measured here: cell density z-score
[11] = measured here: nuclear c-Myc green intensity z-score
[12] = measured here: nuclear pErk red intensity z-score, stronger effect = higher value

Muscarinic acetylcholine receptor M4 (Homo sapiens), sequence (P08173 whole entry, looked up): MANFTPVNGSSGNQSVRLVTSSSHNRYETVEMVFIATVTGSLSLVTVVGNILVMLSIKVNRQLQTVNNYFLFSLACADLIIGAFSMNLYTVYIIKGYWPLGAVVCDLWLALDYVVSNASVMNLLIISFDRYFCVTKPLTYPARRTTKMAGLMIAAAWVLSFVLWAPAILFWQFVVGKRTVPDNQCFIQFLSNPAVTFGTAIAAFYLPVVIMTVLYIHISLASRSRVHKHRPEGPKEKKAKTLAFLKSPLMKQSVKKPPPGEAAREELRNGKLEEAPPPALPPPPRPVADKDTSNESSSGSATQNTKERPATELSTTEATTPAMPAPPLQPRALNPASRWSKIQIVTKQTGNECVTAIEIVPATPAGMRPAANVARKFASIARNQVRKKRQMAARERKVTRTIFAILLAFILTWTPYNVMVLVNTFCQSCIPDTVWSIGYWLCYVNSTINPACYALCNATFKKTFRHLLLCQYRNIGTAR
Dual specificity protein phosphatase 6 (Homo sapiens), sequence (Q16828 whole entry, looked up): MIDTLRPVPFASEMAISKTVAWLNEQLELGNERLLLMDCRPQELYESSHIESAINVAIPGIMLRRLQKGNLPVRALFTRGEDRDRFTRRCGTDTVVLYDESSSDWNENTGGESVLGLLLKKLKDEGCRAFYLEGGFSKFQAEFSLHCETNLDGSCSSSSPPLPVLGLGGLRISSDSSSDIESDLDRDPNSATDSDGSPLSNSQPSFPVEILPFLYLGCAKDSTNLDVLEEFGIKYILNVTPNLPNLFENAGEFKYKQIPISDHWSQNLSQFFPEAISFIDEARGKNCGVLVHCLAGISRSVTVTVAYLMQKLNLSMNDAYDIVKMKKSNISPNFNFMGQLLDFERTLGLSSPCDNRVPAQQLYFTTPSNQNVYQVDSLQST
Voltage-gated potassium channel subunit beta-2 (Rattus norvegicus), sequence (P62483 whole entry, looked up): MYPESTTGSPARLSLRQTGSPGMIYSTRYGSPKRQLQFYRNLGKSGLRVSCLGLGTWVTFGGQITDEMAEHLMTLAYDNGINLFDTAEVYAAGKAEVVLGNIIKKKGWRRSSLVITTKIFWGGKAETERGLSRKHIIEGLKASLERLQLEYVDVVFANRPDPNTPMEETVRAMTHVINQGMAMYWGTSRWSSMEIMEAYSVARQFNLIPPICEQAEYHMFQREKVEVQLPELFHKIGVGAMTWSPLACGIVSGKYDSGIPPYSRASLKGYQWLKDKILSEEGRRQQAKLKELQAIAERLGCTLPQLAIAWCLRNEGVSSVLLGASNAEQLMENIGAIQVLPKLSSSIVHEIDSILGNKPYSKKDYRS

Row | SMILES | cell count [1] | inhibition [1] | inhibition [2] | nuclei count [2] [%] | z-score [3, 10] | z-score [3, 11] | z-score [3, 12] | inhibition [4] | fluorescence slope [5] | NADPH fluorescence slope [6] | fluorescence slope [7] | outcome [8] | inhibition [9]
1 | N#C/C(=C\c1c(N2CCC(C(N)=O)CC2)nc2ccccn2c1=O)S(=O)(=O)c1ccccc1 | 444 | -3.7% (inactive) | -112% (inactive) | 144 | 1.56 | -0.902 | -1.07 | 12.7% (inactive) | -0.423 (inactive) | -2.9e-05 (inactive) | 0.00437 (inactive) | inactive | 4.15% (inactive)
2 | COc1ccccc1NC(=O)Nc1nnc(C(C)C)s1 | 702 | -3.3% (inactive) | -24.3% (inactive) | 157 | -0.239 | -0.311 | 0.0371 | -5.81% (inactive) | -0.476 (inactive) | -1.2e-05 (inactive) | 0.00885 (inactive) | inactive | 3.73% (inactive)
3 | CCC(NC(=O)NC1=NCCS1)(C(F)(F)F)C(F)(F)F | 772 | 2.9% (inactive) | -60% (inactive) | 150 | 0.622 | -0.646 | 0.179 | 20.2% (inactive) | -0.433 (inactive) | -7.2e-05 (inactive) | 0.00527 (inactive) | inactive | -2.29% (inactive)
4 | CCOC(=O)c1[nH]c2ccc(F)cc2c1N=C(C)N(CC)CC | 621 | -7.1% (inactive) | -132% (inactive) | 100 | -2.41 | 0.938 | -0.403 | 1.9e-07% (inactive) | -0.497 (inactive) | -8.7e-05 (inactive) | 0.00509 (inactive) | inactive | -19.6% (inactive)
5 | CC1(C)C2CCC1(C)C(OC(=O)CC(=O)O)C2 (stereo unspecified) | 566 | -2% (inactive) | -63.5% (inactive) | 143 | 0.899 | -0.605 | 0.67 | 1.98% (inactive) | -0.382 (inactive) | -4.1e-05 (inactive) | 0.00679 (inactive) | inactive | 5.19% (inactive)
6 | Nc1nnnn1/N=C/c1cccs1 | 656 | -4.7% (inactive) | -50.1% (inactive) | 124 | -0.3 | -1.24 | -0.836 | -8.95% (inactive) | -0.483 (inactive) | -6.6e-05 (inactive) | 0.00656 (inactive) | inactive | 17.8% (inactive)
7 | O=C(c1ccc2c3c(cccc13)C(=O)N(O)C2=O)N1CCCCC1 | 583 | -6.7% (inactive) | 65.6% (active) | 92.9 | 1.73 | -0.867 | -1.15 | 35.1% (inactive) | -0.426 (inactive) | -3.2e-05 (inactive) | 0.00526 (inactive) | inactive | 35.8% (inactive)
8 | CC(=O)C1=C(O)C(=O)N(c2ccc(Br)cn2)C1c1ccccc1F (stereo unspecified) | 545 | -2.5% (inactive) | -45.7% (inactive) | 131 | 1.35 | -1.7 | -1.31 | 3.97% (inactive) | -0.454 (inactive) | -3.5e-05 (inactive) | 0.00688 (inactive) | inactive | 1.29% (inactive)
9 | O=c1c2ccccc2ncn1Cc1ccco1 | 682 | -8.5% (inactive) | -74.2% (inactive) | 138 | -0.419 | -1.56 | 0.938 | -15.1% (inactive) | -0.449 (inactive) | -3.2e-05 (inactive) | 0.00462 (inactive) | inactive | 14.3% (inactive)
10 | O=c1c2c3c(sc2nc2n1CCCS2)CCCC3 | 612 | -6.1% (inactive) | -125% (inactive) | 162 | -0.979 | -0.423 | 0.7 | -7.67% (inactive) | -0.477 (inactive) | -9.8e-05 (inactive) | 0.00442 (inactive) | inactive | 73.3% (active)
11 | CCC(=O)Nc1ccc(-c2nnc(-c3ccccc3)o2)cc1 | 647 | 1.6% (inactive) | 18.6% (inactive) | 89.6 | 1.36 | -0.514 | 1.06 | 1.63% (inactive) | -0.444 (inactive) | -8.1e-05 (inactive) | 0.00653 (inactive) | inactive | 30.3% (inactive)
12 | CC(=O)/C(C#N)=C1\NC(=O)C(Cc2ccccc2Cl)S1 (stereo unspecified) | 605 | -10.1% (inactive) | 31.2% (inactive) | 179 | 1.48 | -0.162 | -0.594 | 7.42% (inactive) | -0.416 (inactive) | -7e-05 (inactive) | 0.00568 (inactive) | inactive | 4.47% (inactive)
